Measurements reported in ChEMBL document CHEMBL1149718, “Antibacterial activity of crinitol and its potentiation” (1992).
Converted amounts (≈) assume the structure as drawn. The source made the active and inactive calls. The calls are words filed in the database; no cut-off is given here.

Columns and labels:
Staphylococcus aureus [1] = test: Antibacterial activity against Staphylococcus aureus ATCC 12598 up to 800 ug/ml after 2 days by broth dilution method; assay type: functional, organism-based
Summary of the method: (§1)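 Broth dilution in 0.8% nutrient broth, 0.5% yeast extract and 0.1% glucose. Compound in DMF, diluted twofold, 1% DMF final, highest 800 µg/ml. Inoculum was a 2-day-old culture, reactivated at 30° with shaking (B. subtilis), at 30° stationary (Br. ammoniagenes) or at 37° stationary (others). Stationary incubation 2 days; growth by OD at 660 nm; MIC = lowest concentration with no growth.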

[2] = test system: Corynebacterium ammoniagenes; test: Antibacterial activity against Brevibacterium ammoniagenes ATCC 6872 up to 800 ug/ml after 2 days by broth dilution method; assay type: functional, organism-based; summary of the method: as §1
Bacillus subtilis [3] = test: Antibacterial activity against Bacillus subtilis ATCC 9372 up to 800 ug/ml after 2 days by broth dilution method; assay type: functional, organism-based; summary of the method: as §1
Streptococcus mutans [4] = test: Antibacterial activity against Streptococcus mutans ATCC 25175 up to 800 ug/ml after 2 days by broth dilution method; assay type: functional, organism-based
Summary of the method: (§2)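 Twofold broth dilution in 3.7% brain heart infusion broth. Sample dissolved in DMF, 1% DMF final, top concentration 800 µg/ml. Inoculated with 2-day-old culture reactivated in stationary culture at 37°. Stationary incubation for 2 days, turbidity read at 660 nm; MIC taken as lowest concentration showing no growth.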

Cutibacterium acnes [5] = test: Antibacterial activity against Propionibacterium acnes ATCC 11827 up to 800 ug/ml after 2 days by broth dilution method; assay type: functional, organism-based; summary of the method: as §1
Staphylococcus aureus [6] = test: Antibacterial activity against Staphylococcus aureus ATCC 12598 after 2 days by broth dilution method; assay type: functional; conditions: ATCC 12598, 48 h; summary of the method: as §1
Streptococcus mutans [7] = test: Antibacterial activity against Streptococcus mutans ATCC 25175 after 2 days by broth dilution method; assay type: functional; conditions: ATCC 25175, 48 h; summary of the method: as §2
Cutibacterium acnes [8] = test: Antibacterial activity against Propionibacterium acnes ATCC 11827 after 2 days by broth dilution method; assay type: functional; conditions: ATCC 11827, 48 h; summary of the method: as §1
Bacillus subtilis [9] = test: Antibacterial activity against Bacillus subtilis ATCC 9372 after 2 days by broth dilution method in presence of 0.5 MIC of crinitol; assay type: functional; conditions: ATCC 9372, 48 h
[10] = test system: Corynebacterium ammoniagenes; test: Antibacterial activity against Brevibacterium ammoniagenes ATCC 6872 after 2 days by broth dilution method in presence of 0.5 MIC of crinitol; assay type: functional; conditions: ATCC 6872, 48 h
Staphylococcus aureus [11] = test: Antibacterial activity against Staphylococcus aureus ATCC 12598 after 2 days by broth dilution method in presence of 0.5 MIC of crinitol; assay type: functional; conditions: ATCC 12598, 48 h
Streptococcus mutans [12] = test: Antibacterial activity against Streptococcus mutans ATCC 25175 after 2 days by broth dilution method in presence of 0.5 MIC of crinitol; assay type: functional; conditions: ATCC 25175, 48 h
Cutibacterium acnes [13] = test: Antibacterial activity against Propionibacterium acnes ATCC 11827 after 2 days by broth dilution method in presence of 0.5 MIC of crinitol; assay type: functional; conditions: ATCC 11827, 48 h
Bacillus subtilis [14] = test: Antibacterial activity against Bacillus subtilis ATCC 9372 after 2 days by broth dilution method; assay type: functional; conditions: ATCC 9372, 48 h; summary of the method: as §1
[15] = test system: Corynebacterium ammoniagenes; test: Antibacterial activity against Brevibacterium ammoniagenes ATCC 6872 after 2 days by broth dilution method; assay type: functional; conditions: ATCC 6872, 48 h; summary of the method: as §1
Streptococcus mutans [16] = test: Ratio of MIC for Streptococcus mutans ATCC 25175 to MIC for Streptococcus mutans ATCC 25175 in presence of 0.5 MIC of crinitol; assay type: functional
[17] = test system: Corynebacterium ammoniagenes; test: Antibacterial activity against Brevibacterium ammoniagenes ATCC 6872 after 2 days by broth dilution method in presence of 0.5 MIC of butylated hydroxyanisole; assay type: functional; conditions: ATCC 6872, 48 h
Summary of the method: (§3)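 Checkerboard: twofold dilutions of crinitol crossed with twofold dilutions of the antioxidant (BHA or BHT). Medium was nutrient broth/yeast extract/glucose, or 3.7% brain heart infusion for S. mutans. DMF at 1% final, 2-day-old inoculum, stationary culture 2 days. Growth by OD 660 nm; MIC = lowest concentration without growth.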

Bacillus subtilis [18] = test: Antibacterial activity against Bacillus subtilis ATCC 9372 after 2 days by broth dilution method in presence of 0.5 MIC of butylated hydroxyanisole; assay type: functional; conditions: ATCC 9372, 48 h; summary of the method: as §3
Staphylococcus aureus [19] = test: Antibacterial activity against Staphylococcus aureus ATCC 12598 after 2 days by broth dilution method in presence of 0.5 MIC of butylated hydroxyanisole; assay type: functional; conditions: ATCC 12598, 48 h; summary of the method: as §3
Streptococcus mutans [20] = test: Antibacterial activity against Streptococcus mutans ATCC 25175 after 2 days by broth dilution method in presence of 0.5 MIC of butylated hydroxyanisole; assay type: functional; conditions: ATCC 25175, 48 h; summary of the method: as §3
Cutibacterium acnes [21] = test: Antibacterial activity against Propionibacterium acnes ATCC 11827 after 2 days by broth dilution method in presence of 0.5 MIC of butylated hydroxyanisole; assay type: functional; conditions: ATCC 11827, 48 h; summary of the method: as §3
Bacillus subtilis [22] = test: Antibacterial activity against Bacillus subtilis ATCC 9372 after 2 days by broth dilution method in presence of 0.5 MIC of butylated hydroxytoluene; assay type: functional; conditions: ATCC 9372, 48 h; summary of the method: as §3
[23] = test system: Corynebacterium ammoniagenes; test: Antibacterial activity against Brevibacterium ammoniagenes ATCC 6872 after 2 days by broth dilution method in presence of 0.5 MIC of butylated hydroxytoluene; assay type: functional; conditions: ATCC 6872, 48 h; summary of the method: as §3
Staphylococcus aureus [24] = test: Antibacterial activity against Staphylococcus aureus ATCC 12598 after 2 days by broth dilution method in presence of 0.5 MIC of butylated hydroxytoluene; assay type: functional; conditions: ATCC 12598, 48 h; summary of the method: as §3
Streptococcus mutans [25] = test: Antibacterial activity against Streptococcus mutans ATCC 25175 after 2 days by broth dilution method in presence of 0.5 MIC of butylated hydroxytoluene; assay type: functional; conditions: ATCC 25175, 48 h; summary of the method: as §3
Cutibacterium acnes [26] = test: Antibacterial activity against Propionibacterium acnes ATCC 11827 after 2 days by broth dilution method in presence of 0.5 MIC of butylated hydroxytoluene; assay type: functional; conditions: ATCC 11827, 48 h; summary of the method: as §3
Streptococcus mutans [27] = test: Ratio of MIC for Streptococcus mutans ATCC 25175 to MIC for Streptococcus mutans ATCC 25175 in presence of 0.5 MIC of butylated hydroxytoluene; assay type: functional
Bacillus subtilis [28] = test: Ratio of MIC for Bacillus subtilis ATCC 9372 to MIC for Bacillus subtilis ATCC 9372 in presence of 0.5 MIC of butylated hydroxytoluene; assay type: functional
[29] = test system: Corynebacterium ammoniagenes; test: Ratio of MIC for Brevibacterium ammoniagenes ATCC 6872 to MIC for Brevibacterium ammoniagenes ATCC 6872 in presence of 0.5 MIC of butylated hydroxytoluene; assay type: functional
Cutibacterium acnes [30] = test: Ratio of MIC for Propionibacterium acnes ATCC 11827 to MIC for Propionibacterium acnes ATCC 11827 in presence of 0.5 MIC of butylated hydroxytoluene; assay type: functional
Bacillus subtilis [31] = test: Ratio of MIC for Bacillus subtilis ATCC 9372 to MIC for Bacillus subtilis ATCC 9372 in presence of 0.5 MIC of butylated hydroxyanisole; assay type: functional
[32] = test system: Corynebacterium ammoniagenes; test: Ratio of MIC for Brevibacterium ammoniagenes ATCC 6872 to MIC for Brevibacterium ammoniagenes ATCC 6872 in presence of 0.5 MIC of butylated hydroxyanisole; assay type: functional
Cutibacterium acnes [33] = test: Ratio of MIC for Propionibacterium acnes ATCC 11827 to MIC for Propionibacterium acnes ATCC 11827 in presence of 0.5 MIC of butylated hydroxyanisole; assay type: functional

MIC (Staphylococcus aureus [6]) [µg/mL] | MIC (Streptococcus mutans [7]) [µg/mL] | MIC (Cutibacterium acnes [8]) [µg/mL] | MIC (Bacillus subtilis [14]) [µg/mL] | MIC [15] [µg/mL] | SMILES | Activity (Staphylococcus aureus [1]) | Activity [2] | Activity (Bacillus subtilis [3]) | Activity (Streptococcus mutans [4]) | Activity (Cutibacterium acnes [5]) | further results
 |  |  |  |  | CC(=O)OC/C=C(\C)CC/C=C(\C)C[C@H](/C=C(\C)CCC=C(C)C)OC(C)=O | inactive | inactive | inactive | inactive | inactive | 
 |  |  |  |  | CC(=O)O[C@@H](/C=C(\C)CCC=C(C)C)C/C(C)=C/CC/C(C)=C/CO | inactive | inactive | inactive | inactive | inactive | 
 |  |  |  |  | CC(C)=CCC/C(C)=C/C(=O)C/C(C)=C/CC/C(C)=C/CO | inactive | inactive | inactive | inactive | inactive | 
 |  |  |  |  | CC(C)=CCC/C(C)=C/CC/C(C)=C/CC/C(C)=C/CO | inactive | inactive | inactive | inactive | inactive | 
> 800 | 25 (≈ 113 µM) | 25 (≈ 113 µM) | 25 (≈ 113 µM) | 25 (≈ 113 µM) | Cc1cc(C(C)(C)C)c(O)c(C(C)(C)C)c1 [BUTYLATED HYDROXYTOLUENE] |  |  |  |  |  | MIC (Bacillus subtilis [9]): 6.25 µg/mL; MIC [10]: 12.5 µg/mL; MIC (Streptococcus mutans [12]): 1.57 µg/mL; MIC (Cutibacterium acnes [13]): 6.25 µg/mL; Ratio (Streptococcus mutans [16]): 16
400 (≈ 1310 µM) | 50 (≈ 163 µM) | 25 (≈ 81.6 µM) | 50 (≈ 163 µM) | 100 (≈ 326 µM) | CC(C)=CCC/C(C)=C/[C@H](O)C/C(C)=C/CC/C(C)=C/CO [CRINITOL] |  |  |  |  |  | MIC [17]: 100 µg/mL; MIC (Bacillus subtilis [18]): 50 µg/mL; MIC (Staphylococcus aureus [19]): 400 µg/mL; MIC (Streptococcus mutans [20]): 12.5 µg/mL; MIC (Cutibacterium acnes [21]): 6.25 µg/mL; MIC (Bacillus subtilis [22]): 12.5 µg/mL; MIC [23]: 50 µg/mL; MIC (Staphylococcus aureus [24]): 400 µg/mL; MIC (Streptococcus mutans [25]): 0.78 µg/mL; MIC (Cutibacterium acnes [26]): 6.25 µg/mL; Ratio (Streptococcus mutans [27]): 64; Ratio (Bacillus subtilis [28]): 4; Ratio [29]: 2; Ratio (Cutibacterium acnes [30]): 4; Ratio (Bacillus subtilis [31]): 1; Ratio [32]: 1; Ratio (Cutibacterium acnes [33]): 4

SMILES | MIC (Staphylococcus aureus [6]) [µg/mL] | MIC (Streptococcus mutans [7]) [µg/mL] | MIC (Cutibacterium acnes [8]) [µg/mL] | MIC (Bacillus subtilis [14]) [µg/mL] | MIC [15] [µg/mL] | Activity (Staphylococcus aureus [1]) | Activity [2] | Activity (Bacillus subtilis [3]) | Activity (Streptococcus mutans [4]) | Activity (Cutibacterium acnes [5]) | further results
COc1ccc(O)c(C(C)(C)C)c1.COc1ccc(O)cc1C(C)(C)C [BUTYLATED HYDROXYANISOLE] | 200 | 100 | 50 | 100 | 200 |  |  |  |  |  | MIC (Bacillus subtilis [9]): 50 µg/mL; MIC [10]: 100 µg/mL; MIC (Staphylococcus aureus [11]): 200 µg/mL; MIC (Streptococcus mutans [12]): 12.5 µg/mL; MIC (Cutibacterium acnes [13]): 6.25 µg/mL; Ratio (Streptococcus mutans [16]): 18
